In the library only some 3.5% were active in any assay of this set; here they are far more common.
RGS4 inh = RGS4 inhibitors, primary screen, cell-based, HEK293 M3R inducible RGS4, calcium flux. Regulator of G-protein signaling 4 (Homo sapiens), P49798. Fluo-4 calcium flux; stronger effect = higher value; triggered by carbachol at its EC20. B-score at 10 µM. actives 0.45% (n = 310,000). AID 463165, 2010;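 active = B-score, a plate-corrected calcium signal, over three deviations above library mean, with baseline fluorescence within five deviations of library mean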;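 note: RGS4 expression induced by doxycycline in cells with stable M3 receptor; B-score is computed from the integrated fluorescence ratio over baseline after carbachol; higher B-score means a larger calcium signal and so more RGS4 inhibition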
Target sequence (P49798 whole entry, looked up): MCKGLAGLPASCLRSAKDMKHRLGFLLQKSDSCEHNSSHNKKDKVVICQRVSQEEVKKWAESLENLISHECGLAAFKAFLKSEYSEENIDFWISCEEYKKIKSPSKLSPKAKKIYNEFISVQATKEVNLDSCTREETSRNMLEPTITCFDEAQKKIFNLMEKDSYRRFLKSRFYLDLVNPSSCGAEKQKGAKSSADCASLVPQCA
MrgX1 antag = antagonists of human MrgX1 receptor, primary screen, HEK293 cells, Fluo-4 calcium flux; actives 1.3% (n = 310,000); B-score at 10 µM; Mas-related G-protein coupled receptor member X1 (Homo sapiens), Q96LB2; BAM8-22 antagonism; stronger effect = lower value; AID 588676, 2011;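 active = calcium-response B-score plate-corrected more than 3 library SD below zero, starting fluorescence within 5 deviations, no agonist response on first addition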;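 note: peak minus trough fluorescence over baseline after final BAM8-22 challenge near maximal dose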
Target sequence (Q96LB2 whole entry, looked up): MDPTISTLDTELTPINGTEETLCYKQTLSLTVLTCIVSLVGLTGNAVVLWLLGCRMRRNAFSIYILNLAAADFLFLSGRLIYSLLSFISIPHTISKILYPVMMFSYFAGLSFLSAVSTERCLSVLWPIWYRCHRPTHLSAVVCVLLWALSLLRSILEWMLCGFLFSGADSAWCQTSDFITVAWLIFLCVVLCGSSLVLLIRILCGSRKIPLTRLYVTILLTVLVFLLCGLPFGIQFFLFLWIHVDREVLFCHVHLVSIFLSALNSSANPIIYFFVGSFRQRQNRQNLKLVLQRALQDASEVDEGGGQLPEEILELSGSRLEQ
MrgX1 allo act = positive allosteric modulators of MrgX1, primary screen, HEK293 cells, Fluo-4 calcium flux | Mas-related G-protein coupled receptor member X1 (Homo sapiens), Q96LB2 | FDSS; stronger effect = higher value | B-score at 10 µM | actives 0.63% (n = 310,000) | AID 588675, 2011;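 active = plate-corrected calcium response at least 3 library SD above typical, normal starting fluorescence, not activating the receptor alone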;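 note: compound read alongside a low EC10 to EC30 dose of BAM8-22 agonist; peak minus trough fluorescence over baseline measured at the second addition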
MrgX1 ag = agonists of human MrgX1 receptor, primary screen, HEK293 cells, Fluo-4 calcium flux. Mas-related G-protein coupled receptor member X1 (Homo sapiens), Q96LB2. Fluo-4 calcium fluorescence, agonist mode; stronger effect = higher value. B-score at 10 µM. actives 0.44% (n = 310,000);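 active = calcium response B-score plate-corrected fluorescence ratio at least 3 library SD, with starting fluorescence B-score inside 5 SD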
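Test system: HEK293 cells stably expressing human MrgX1 receptor; Input: fifteen thousand cells per well; Dosing: compound delivered in addition one of three; Schedule: overnight seeding, then 1 h dark dye loading; Technique: Fluo-4 NW calcium fluorescence; Measure: B-scored fluorescence response ratio; Controls: positive and negative controls per plate.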
RGS4 pot = RGS4 potentiators or activators, primary screen, cell-based, HEK293 M3R inducible RGS4, calcium flux; carbachol calcium flux Fluo4; stronger effect = lower value; actives 0.92% (n = 310,000); AID 463111, 2010; B-score at 10 µM;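 active = B-score of the integrated calcium signal more than 4 SD below the library mean, with starting fluorescence not abnormally high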;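 note: negative B-score means reduced calcium response which marks RGS4 activation or potentiation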
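System: HEK293 FlpIn-TREx cells, stable M3R, doxycycline-inducible RGS4. Timing: overnight RGS4 induction, 30 min dye load 37 °C, 20 min compound RT. Also added: carbachol, ECmax concentration. Measured by: Fluo4 fluorescence kinetic imaging of calcium. Evaluation: integrated calcium ratio converted to B score.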
RGS4 inh valid = enhanced carbachol calcium response, M3R/RGS4 cells, RGS4 inhibitor project, cell-based, validation screen, HEK293 M3R/RGS4, calcium flux. carbachol calcium Fluo-4 fluorescence; carbachol added at its EC20; 0 = buffer wells, 100 = carbachol control. actives 65% (n = 1,700). shares compounds with RGS4 inh. calcium response, % at 10 µM;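 active = duplicate-averaged calcium response above the buffer-only control mean plus 5 SD of those controls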;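 note: integrated fluorescence ratio F max minus min over baseline F0; higher response in RGS4-induced cells means RGS4 inhibition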
M3R Ca ctr = carbachol calcium response in non-induced M3R cells, confirmation, counter-screen for RGS4 inhibitor project, cell-based, HEK293 M3R | shares compounds with RGS4 inh | carbachol calcium Fluo-4; submaximal (EC20) carbachol stimulus; buffer wells 0%, carbachol control wells 100% | activity (percent), % at 10 µM | actives 20% (n = 1,900); call rule not given here;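 note: RGS4 induction absent so cells express M3R without RGS4; higher means more calcium signal and flags a non-specific hit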
RGS4 inh ctr2 = signal in non-induced cells without carbachol, RGS4 inhibitor counter-screen | HEK293 M3R/RGS4 non-induced, Fluo-4 calcium, no carbachol; normalised: buffer wells 0%, carbachol wells 100% | AID 493001 | shares compounds with RGS4 inh | calcium response (agonist-mode artifact), % at 10 µM | actives 22% (n = 1,900);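 active = duplicate-averaged calcium rise in uninduced cells above buffer wells' mean plus 5 SD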
* hit, by the source's call; i = inactive; . = not tested or not shown.

SMILES	RGS4 inh	MrgX1 antag	MrgX1 allo act	MrgX1 ag	RGS4 pot	RGS4 inh valid	M3R Ca ctr	RGS4 inh ctr2
CCOC(=O)N1CCc2c(sc3c2c(=O)n(Cc2ccccc2)c(=O)n3Cc2cccc(C)c2)C1	6.8*	i	i	i	i	32%*	38%*	i
CC(CCC(=O)O)C1CC[C@H]2C3CCC4CC(=O)CCC4(C)[C@H]3CC(=O)C12C (stereo not given in full)	i	i	i	i	i	.	.	.
COC(=O)c1sc(NC(=O)CSc2nc3cccnc3n2C)nc1C	i	i	i	i	i	.	.	.
CCn1c(=O)c(C(=O)CN2CCN(S(=O)(=O)c3ccc(C)cc3C)CC2)c(N)n(Cc2ccccc2)c1=O	i	i	i	i	i	.	.	.
Cc1cc(=O)oc2c(C)c3occc3cc12	i	i	i	i	i	.	.	.
CN(CCO)S(=O)(=O)c1ccc2c(c1)C(=NN)c1cc(S(=O)(=O)N(C)CCO)ccc1-2	i	i	i	i	i	.	.	.
CC1CCc2nc3ccccc3c(C(=O)OCC(=O)N3CCc4ccccc43)c2C1 (stereo not given)	i	i	i	i	i	.	.	.
CCCCn1c(N)c(N(CCC(C)C)C(=O)c2ccc([N+](=O)[O-])s2)c(=O)[nH]c1=O	i	i	i	i	i	.	.	.
CN(Cc1cnccn1)C(=O)CC1C(=O)NCCN1Cc1ccc(F)cc1Cl (stereo not given)	4.8*	i	i	i	i	i	i	82%*
Cc1[nH]nc(-c2ccc(O)cc2O)c1-c1nc2ccccc2s1	7.6*	i	i	i	i	21%*	i	26%*
COc1ccc(C(=O)Cc2ccc3c(c2)OCO3)c(O)c1	i	i	i	i	i	.	.	.
CCCOc1ccc(/C=c2\sc3nc(-c4ccco4)nn3c2=O)cc1OCC	i	i	i	i	i	i	i	154%*
Cc1cc(CNC(=O)c2ccc3oc(C(C)C)nc3c2)nn1C	i	i	i	i	i	.	.	.
S=C(NCCCn1ccnc1)Nc1cccc(Cl)c1	i	i	i	i	i	.	.	.
N#C/C(=C/c1ccc(O)cc1)C(=O)NCc1ccc(Cl)cc1	i	i	i	i	i	i	i	i
COc1cc(NC(=O)CN(C)CCOc2ccccc2)c(C)cc1[N+](=O)[O-]	i	i	i	i	i	.	.	.
O=C(NCc1ccco1)Nc1ccc2nsnc2c1	6.5*	i	i	i	i	i	i	i
Cc1ccc(Nc2nc(N)nc(CN3CCN(Cc4ccc5c(c4)OCO5)CC3)n2)cc1Cl	6.2*	i	i	i	i	i	i	i
COc1ccc(C(C[N+](=O)[O-])c2c(-c3ccccc3)cc3ccccn23)cc1OC (stereo not given)	13*	i	i	55*	i	12%*	i	i
COCC(=O)N(Cc1cc2ccc(C)cc2[nH]c1=O)c1ccc(C)cc1C	i	i	i	i	i	.	.	.
CCN(c1ccc(OC)cc1)S(=O)(=O)c1ccc(-c2ccc(=O)[nH]n2)o1	i	i	i	i	i	.	.	.
CCn1c(CCC(=O)O)nc2cc(S(=O)(=O)N(C)C)ccc21	i	i	i	i	i	.	.	.
COc1ccc(/C=N/n2cnn(Cc3ccccc3Cl)c2=S)cc1	i	i	i	i	i	.	.	.
COc1ccccc1CC(=O)N(Cc1ccccc1)c1ccc(C)cc1	i	i	i	i	i	.	.	.
Cc1cc(N)n2ncc(-c3ccc(Cl)cc3)c2n1	5.1*	i	i	i	i	17%*	i	i
SMILES	RGS4 inh	MrgX1 antag	MrgX1 allo act	MrgX1 ag	RGS4 pot	RGS4 inh valid	M3R Ca ctr	RGS4 inh ctr2
O=C(Cc1n[nH]c(=O)c2ccccc12)OCC(=O)c1ccccc1Cl	i	i	i	i	i	.	.	.
Cc1ccc(SC(CC(=O)c2ccc(C)cc2)C(=O)O)cc1 (stereo not given)	4.7*	i	i	i	i	8.0%*	i	i
CCc1nn(CC(=O)N2CCN(c3ccc(OC)cc3)CC2)c(=O)c2cc3occc3n12	i	i	i	i	i	.	.	.
OC(COc1ccc2ccccc2c1Br)Cn1cnc(-c2ccccc2)c1 (stereo not given)	9.3*	i	i	i	i	10%*	i	i
COC(=O)c1ccc(COc2ccccc2/C=C(\C#N)C(=O)Nc2c(C)cccc2C)cc1	5.6*	i	i	i	i	8.0%*	i	i
COC(=O)Nc1cccn(Cc2c(Cl)cccc2Cl)c1=O	8.4*	i	i	i	i	6.5%*	i	i
CCCC[C@H]1C2=C3[C@@H](CC(C(=O)OC)=C[C@@H](C(=O)OC)[C@H]3C(C)(C)C2=O)n2c(=O)n(-c3ccccc3)c(=O)n21	i	i	i	i	i	.	.	.
Cc1cc(=O)[nH]c(SCC(=O)N2CCN(S(=O)(=O)c3ccccc3)C2)n1	i	i	i	i	i	.	.	.
COc1cc2c(cc1OC)C(CSc1ccccc1C(=O)O)=NC(C)(C)C2	5.6*	i	i	i	i	9.5%*	i	i
CCOC(=O)c1ccc(-c2c(-c3ccc4c(c3)OCO4)noc2C)cc1F	i	i	i	i	i	.	.	.
CCC(=O)NC(=S)Nc1cccc(NC(=O)c2ccccc2)c1	i	i	i	i	i	.	.	.
Cc1ccc(NC(=O)c2nc[nH]c2C(=O)N[C@@H](C)c2ccccc2)cc1	5.7*	i	i	i	i	29%*	i	i
O=C(c1ccco1)N1CCCN(Cc2cn[nH]c2-c2ccc(-c3ccccc3)cc2)CC1	4.9*	i	i	i	i	10%*	i	i
